Results of several laboratories.
Protocols differ between the studies behind these lines.
Target: Serine/threonine-protein kinase 32C (STK32C, Homo sapiens, UniProt Q86UX6)

The inhibition of CCCCNc1ncc2c(-c3ccc(F)cc3)nn(C[C@H]3CC[C@H](N)CC3)c2n1 is reported as 55% (target engagement in cells; inhibitor; chemoproteomics; 20 mM).
The remaining binding of CN(C)C(=O)Cn1cc(-c2nc(C3(c4ccc(-c5cnc(N)nc5)cc4)CC3)no2)cn1 is reported as 100% (cell-free assay; competition with immobilised ligand; 1 µM).
With O=C(CSc1nc2nccnc2c(=O)n1CCc1ccccc1)Nc1nccs1 the inhibition was -9% (enzyme activity; inhibitor; 10 µM).
CN1CC(Oc2cnc(C#N)cc2-c2ccn3nc(NC(=O)C4CC4)cc3c2)C1 has an inhibition of -5% (enzyme activity; inhibitor; 1 µM).
With Cc1nc(C2CCN(C(=O)c3ccc(OC(F)(F)F)cc3N)CC2)c2ncc(N3CCN(C)CC3)cc2n1 the remaining binding was 100% (cell-free assay; competition with immobilised ligand; 1 µM).
For CS(=O)(=O)Nc1cccc(-c2csc(NC(=O)CSc3nc4nccnc4c(=O)n3CCc3ccccc3)n2)c1, the inhibition was -5% (enzyme activity; inhibitor; 10 µM).
COc1cc(Cl)c(C(=O)N[C@@H](CN[C@H]2CC[C@@H](N)CC2)Cc2ccc(C#N)cc2)cc1-c1ccc(CN[C@H](C)c2ccc(C)cc2)o1 has a remaining activity of 95% (enzyme activity; inhibitor; 1 µM).
CC(C)(O)[C@H]1CC[C@H](Nc2ccc3ncc(-c4cccc(C(F)(F)F)c4)n3n2)CC1 gave a remaining activity of 83.2% (enzyme activity; inhibitor; 1 µM).
For O=C(Nc1cnn(-c2csc(C(=O)NC3COC3)c2)c1)Nc1ccccc1Cl, the remaining activity was 113% (enzyme activity; inhibitor; 5 µM).
For Nc1ncnc2occ(-c3ccc(NC(=O)Nc4cc(C(F)(F)F)ccc4F)cc3)c12, the remaining signal was 91% (cell-free assay; 20 µM).
Cc1ccc(C(=O)Nc2ccc(CN3CCN(C)CC3)c(C(F)(F)F)c2)cc1C#Cc1cnc2cccnn12 has a remaining activity of 100% (enzyme activity; 23.5 nM).
With O=C(Nc1cnn(-c2csc(C(=O)NC3COC3)c2)c1)Nc1c(F)cccc1Cl the remaining activity was 90.7% (enzyme activity; inhibitor; 5 µM).
The inhibition of COc1cccc2c(NCc3ccccc3)nc(-n3c(N)nc4ccccc43)nc12 is reported as 13.6% (target engagement in cells; inhibitor; chemoproteomics; 20 mM).
